Screens: PubChem, several laboratories
Rows were chosen to be rich in hits. Some 6.4% of all compounds tested hit in one or more screens of this group.
HUVEC prolif 384: human endothelial cell proliferation inhibition; HUVEC proliferation, CellTiter-Glo luminescence, 72 h; hits give low values; viability, % at 10 µM (by protocol); 86,000 compounds, 1.1% hits; AID 648;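 active = viability at or below 30%; inactive = viability above 30%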;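 also: 100% = median luminescence of DMSO-only cell control wells on each plate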
Jurkat viability: cytotoxic compounds reducing Jurkat cell viability. Jurkat E6.1 viability, ATP luminescence, 48 h. inhibition, % at 4 µM. 56,000 compounds, 1.2% hits;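 active = inhibition above the mean inhibition of all tested compounds plus 3 SD, cut at about 28% in these data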
tolC growth inh: growth inhibitors of E. coli BW25113 tolC mutant | 65,000 compounds, 2.2% hits | growth inhibition, % at 10 µM (by protocol) | OD615;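 active = growth inhibition at or above a cutoff equal to the mean over every tested compound plus 3 SD, cut at about 60% in these data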;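 also: growth measured after 20 h incubation at 37 °C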
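System: E. coli ΔtolC::kan strain BW25113; Buffer or medium: LB broth supplemented with 50 µg/mL kanamycin; Compound: 10 µM final, single dose; Incubation: bacterial growth with compound for 20 h at 37 °C; Signal: A615 absorbance measurement; Evaluation: growth inhibition in percent.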
Ecoli WT expand: growth inhibitors of E. coli BW25113 wild type; growth inhibition, % at 100 µM; AID 710; 98,000 compounds, 0.15% hits; OD600 absorbance;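 active = growth inhibition above about 50% at one test dose, limit read from the data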;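 also: growth measured after 20 h incubation at 37 °C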
Fibroblast inh: blocks proliferation of human lung fibroblasts. LL 47 human lung fibroblast viability, ATP luminescence; hits give low values. viability, % at 10 µM. 85,000 compounds, 1.1% hits. AID 719;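 active = viability at or below 50% in the single dose screen; inactive = viability above 50%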;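 also: compound exposure lasted 72 h before the ATP readout; 100% = median luminescence of untreated cell-only wells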
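material = human LL 47 lung fibroblast cells | dosing = compounds added from tenfold dosing solution, 0.1% DMSO final | timing = overnight cell rest, 72 h compound treatment at 37 °C | measured by = CellTiter-Glo luminescence measuring cellular ATP | evaluation = % viability versus median cells-only luminescence | control set = cell-only wells, no compound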
H69AR inhibit: growth inhibitors of human H69AR lung tumor cells | H69AR lung tumor viability, ATP luminescence, 72 h; hits give low values | viability, % at 10 µM | 85,000 compounds, 6% hits | AID 598;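 active = viability at or below 40%; inactive = viability above 40%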;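 also: multidrug resistant small cell line overexpressing MRP-1 efflux transporter; 100% = mean luminescence of untreated control wells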
* marks the source's active call; other numbers are inactive results; / = no result given.

SMILES | HUVEC prolif 384 | Jurkat viability | tolC growth inh | Ecoli WT expand | Fibroblast inh | H69AR inhibit
CCCCNc1c2c(nc3c(-c4ccccc4)c(C)nn13)CCC2 | 80 | / | / | -13 | 84 | 27*
CC1Cc2ccccc2N1C(=O)CN1C(=O)C(=O)N(Cc2ccccc2)C1=O (stereo not drawn) | / | / | / | -8 | / | /
CSc1ccc(-c2nc3cnccn3c2Nc2ccc3c(c2)OCO3)cc1 | / | / | / | -10 | / | /
CC(=O)Nc1ccc(S(=O)(=O)NC2(C(F)(F)F)N=C(c3ccccc3)NC2=O)cc1 (stereo not drawn) | / | / | / | 2 | / | /
COc1ccc(Cl)cc1NC(=O)CSc1nnc(CN2CCOCC2)n1-c1ccc(Cl)cc1 | 75 | / | / | 0 | 86 | 52
O=S(=O)(c1ccc(Br)cc1)N1CCCC1c1nc2ccccc2s1 (stereo not drawn) | / | / | / | -15 | / | /
COc1ccc(NC(=O)C(=O)N/N=C/c2cc(C)n(-c3cccc(Cl)c3Cl)c2C)c(OC)c1 | / | / | / | -7 | / | /
COC(=O)Cc1cc(=O)n2[nH]c(C)c(-c3ccccc3)c2n1 | 90 | / | / | -5 | 95 | 99
CCOC(=O)c1c(/N=C/N(C)C)sc(C(=O)OC)c1C | 97 | / | -5 | -2 | 94 | 91
Cc1ccc2c(CC(=O)NCc3ccco3)coc2c1C | 53 | 69* | 14 | 1 | 55 | 27*
O=C(Nc1cccnc1)c1ccc(Br)s1 | 82 | -1 | 29 | 16 | 35* | 7.5*
COC(=O)c1ccc(Oc2nc(N3CCCCC3)nc(N3CCOCC3)n2)cc1 | 97 | 3 | 66* | -5 | 95 | 66
CCCCc1nnc(NC(=O)CSc2nc(=O)cc(N)n2-c2cccc(C)c2)s1 | 83 | / | / | 1 | 103 | 107
O=c1c2ccccc2cnn1-c1ccc(Cl)cc1 | 93 | / | / | -2 | 97 | 92
CCn1nnnc1SCC(=O)Nc1nc(-c2cccs2)cs1 | 92 | -10 | 10 | 0 | 96 | 84
COc1cccc(OC)c1/C(O)=C(\C#N)c1nc2ccccc2[nH]1 | 88 | 11 | 1 | 2 | 91 | 27*
CN1CCN(C2=Cc3ccc(Cl)cc3Sc3ccc(F)cc32)CC1 | 3.8* | / | / | / | 94 | 21*
c1ccc2c(c1)CCN(c1nc3cc4c(cc3s1)OCCO4)C2 | / | 7 | 65* | -7 | / | /
CCOC(=O)C1=C(c2ccccc2)NC(=S)NC1C (stereo not drawn) | / | / | / | 9 | / | /
COc1ccc(-c2nc(Cn3c(SCc4ccccc4F)nc4ccncc43)c(C)o2)cc1 | 30 | / | / | -10 | 40* | 14*
Cc1cccnc1NC(=O)c1ccccc1NC(=O)C(C)(C)C | 103 | / | / | / | / | 102
CC(C)c1[nH]nc2c1C(c1cccs1)C(C#N)=C(N)O2 (stereo not drawn) | 71 | / | / | / | 80 | 40*
N#CCc1nc(CSc2nc3ccccc3o2)cs1 | 108 | 5 | 4 | 9 | 102 | 91
CC1CCN(c2cc(=O)n(C3CCCCC3)c(=O)[nH]2)CC1 | 99 | / | / | -6 | 87 | 70
Cc1ccc2c(CC(=O)Nc3ccc(N4CCN(C)CC4)cc3C)coc2c1 | 15* | -1 | 6 | 0 | 69 | 22*
SMILES | HUVEC prolif 384 | Jurkat viability | tolC growth inh | Ecoli WT expand | Fibroblast inh | H69AR inhibit
COCC(C)n1c(C)cc(C(=O)COC(=O)c2c(NC(C)=O)sc(C)c2C)c1C (stereo not drawn) | 31 | 4 | -6 | / | 62 | 3.2*
CC1CCc2cc(F)ccc2N1C(=O)c1cc2nc(-c3ccco3)cc(C(F)(F)F)n2n1 (stereo not drawn) | 95 | -1 | 63* | -3 | 108 | 92
C=CCn1c(SCC(=O)Nc2ncc(Cc3cc(Cl)ccc3Cl)s2)nnc1-c1ccncc1 | / | / | / | -1 | / | /
O=C1CSC(c2ccccn2)N1c1cccc(Cl)c1 (stereo not drawn) | 105 | -5 | -5 | 1 | 104 | 98
CCOC(=O)c1sc(NC(=O)c2c(C)noc2C)c(C(=O)OCC)c1C | 81 | -1 | -7 | / | 91 | 38*
O=S(=O)(Cc1ccccc1)N1CCc2ccccc21 | 77 | -1 | 19 | 2 | 96 | 28*
N#Cc1c(Cl)c(Cl)c2nnc(-c3ccc(Br)cc3)n2c1Cl | / | / | / | 6 | / | /
c1coc(C2Nc3cccc4cccc(c34)N2)c1 | 78 | 12 | -11 | 9 | 98 | 6.7*
CCC(=O)Nc1ccc(S(=O)(=O)c2ccc(NC(=O)CC)cc2)cc1 | 94 | 4 | 12 | -3 | 103 | 93
Cc1cc(N2CCN(c3nc4ccccc4s3)CC2)n2ncnc2n1 | 70 | 83* | -9 | 0 | 94 | 62
C#CCSc1nnc(CSc2nc3ccccc3s2)n1-c1ccccc1 | 80 | / | / | -12 | 89 | 3.0*
O=c1cc(CN2CCN(C/C=C/c3ccccc3)CC2)c2cc(O)ccc2o1 | 75 | 16 | 25 | 5 | 98 | 39*
COc1cccc2sc(Nc3nnc(-c4cccs4)o3)nc12 | 2.8* | 47* | -20 | -2 | 41* | 23*
Cc1nc2ncnn2c(N2CCN(C(c3ccccc3)c3ccccc3)CC2)c1C | 63 | 2 | 62* | 6 | 102 | 79
CCC(c1nnnn1CCc1ccccc1)N(Cc1ccco1)Cc1cc2cccc(C)c2[nH]c1=O (stereo not drawn) | 97 | 3 | 18 | -8 | 89 | 45
Cc1cc(C)nc(NCCCc2ccccc2)n1 | 102 | -4 | 12 | 0 | 103 | 92
Cc1cc(N2CCN(c3cccc(C(F)(F)F)c3)CC2)n2ncnc2n1 | 89 | -7 | -9 | 2 | 95 | 74
CC1CC(C)CN(C(=O)CSc2nnc(-c3ccc(Cl)s3)o2)C1 (stereo not drawn) | 99 | -5 | 71* | -2 | 98 | 88
c1ccc(-c2nnc3sc(-c4csc5c4CCCC5)nn23)cc1 | 76 | 5 | 22 | 2 | 100 | 31*
O=C(CSCc1cccc(Br)c1)N/N=C/c1ccc2c(c1)OCO2 | / | / | / | -1 | / | /
O=C(c1ccc(=O)n(Cc2ccc(Cl)c(Cl)c2)c1)N1CCOCC1 | / | / | / | -10 | / | /
Cn1c(C(=O)N2CCN(Cc3ccc4c(c3)OCO4)CC2)cc2c(=O)n(C)c3ccccc3c21 | 82 | 1 | 15 | -6 | 92 | 38*
COc1ccc(Cl)cc1NC(=O)Cn1c(=O)n2nc(C)nc2c2ccccc21 | 93 | -5 | 8 | -8 | 103 | 0.9*
CSc1ccccc1NC(=O)COc1ccccc1Cl | / | / | / | 8 | / | /
CCN(CC(=O)Nc1cc(C)nn1-c1nc(C)cc(C)n1)Cc1ccccc1 | 51 | / | / | 1 | 73 | 14*
COC(=O)c1ccc(NC(=O)CCN2CCN(Cc3ccccc3)CC2)cc1 | 98 | / | / | / | 99 | 89
COc1cc(NC(=O)c2cc(-c3cccc(O)c3)on2)cc(OC)c1OC | 66 | 21 | -7 | -11 | 92 | 28*
CC1=NNC(=O)C1CCC(=O)N/N=C\c1ccccc1[N+](=O)[O-] (stereo not drawn) | / | / | / | -6 | / | /
CC(=O)Nc1nc(-c2ccccc2)nc(-c2ccccc2OC(C)=O)n1 | 45 | 7 | 6 | 6 | / | 24*
